Tests used:
Assay type in all cases: functional
[1] = test system: OVCAR-4; experiment: Cytotoxicity against human OVCAR4 cells assessed as cell growth at 0.1 uM after 48 hrs by sulforhodamine B assay; conditions: OVCAR-4, 48 h, read-out: Activity
[2] = test system: A498; experiment: Growth inhibition of human A498 cells after 48 hrs by sulforhodamine B assay; conditions: A498, 48 h; for CC50: read-out: LC50 (the source's name)
How it was run: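 A498 adherent renal cells, plated in RPMI 1640 with 5% FBS and 2 mM L-glutamine, were preincubated for 24 h and then exposed for 48 h at 37 °C to 0.01–100 µM. Fixation was 10% TCA (final) for 60 min at 4 °C, then SRB staining and absorbance at 515 nm. GI50 was derived from (Ti−Tz)/(C−Tz)×100 = 50, using time-zero plates.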

[3] = test system: OVCAR-3; experiment: Cytotoxicity against human OVCAR3 cells assessed as cell growth at 100 uM after 48 hrs by sulforhodamine B assay; conditions: OVCAR-3, 48 h, read-out: Activity
[4] = test system: MDA-MB-435; experiment: Cytotoxicity against human MDA-MB-435 cells assessed as cell growth at 0.01 uM after 48 hrs by sulforhodamine B assay; conditions: MDA-MB-435, 48 h, read-out: Activity
[5] = test system: IGROV-1; experiment: Cytotoxicity against human IGROV1 cells assessed as cell growth at 10 '-5 M after 48 hrs by sulforhodamine B assay; conditions: IGROV-1, 48 h, read-out: Activity
[6] = test system: HT-29; experiment: Cytotoxicity against human HT-29 cells assessed as cell growth at 0.01 uM after 48 hrs by sulforhodamine B assay; conditions: HT-29, 48 h, read-out: Activity
How it was run: (§1)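 Five-dose NCI panel run at 0.01, 0.1, 1, 10 and 100 µM. Cells were in RPMI 1640 with 5% FBS and 2 mM L-glutamine, seeded at 5000–40,000 cells/well and pre-incubated 24 h. Drug was diluted from a DMSO stock into medium with 50 µg/ml gentamicin. Exposure was 48 h at 37 °C, 5% CO2. Cells were fixed with cold TCA and stained with 0.4% SRB, read at 515 nm. Percent growth came from time-zero, control and test absorbances.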

[7] = test system: NCI-H23; experiment: Cytotoxicity against human NCI-H23 cells assessed as cell growth at 100 uM after 48 hrs by sulforhodamine B assay; conditions: NCI-H23, 48 h, read-out: Activity
[8] = test system: OVCAR-5; experiment: Cytotoxicity against human OVCAR5 cells assessed as cell growth at 0.1 uM after 48 hrs by sulforhodamine B assay; conditions: OVCAR-5, 48 h, read-out: Activity
[9] = test system: SNB-75; experiment: Cytotoxicity against human SNB75 cells assessed as cell growth at 100 uM after 48 hrs by sulforhodamine B assay; conditions: SNB-75, 48 h, read-out: Activity
[10] = test system: HT-29; experiment: Cytotoxicity against human HT-29 cells assessed as cell growth at 100 uM after 48 hrs by sulforhodamine B assay; conditions: HT-29, 48 h, read-out: Activity; how it was run: as §1
[11] = test system: LOX IMVI; experiment: Growth inhibition of human LOXIMVI cells after 48 hrs by sulforhodamine B assay
How it was run: (§2)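 Adherent NCI-60 lines were grown in RPMI 1640 with 5% FBS and 2 mM L-glutamine, plated at 5000–40,000 cells/well and preincubated 24 h. They were then exposed to five concentrations (0.01–100 µM, from a DMSO stock) for 48 h at 37 °C, 5% CO2. Cells were fixed with cold TCA (10% final, 60 min, 4 °C) and stained with 0.4% SRB. Dye was solubilized in 10 mM Tris base and A515 read. GI50 was derived from time-zero, control and treated absorbances.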

[12] = test system: MDA-MB-435; experiment: Cytotoxicity against human MDA-MB-435 cells assessed as cell growth at 1 uM after 48 hrs by sulforhodamine B assay; conditions: MDA-MB-435, 48 h, read-out: Activity
[13] = test system: SK-MEL-2; experiment: Cytotoxicity against human SK-MEL-2 cells assessed as cell growth at 10 uM after 48 hrs by sulforhodamine B assay; conditions: SK-MEL-2, 48 h, read-out: Activity
[14] = test system: NCI/ADR-RES; experiment: Cytotoxicity against human NCI/ADR-RES cells assessed as cell growth at 1 uM after 48 hrs by sulforhodamine B assay; conditions: read-out: Activity
[15] = test system: Malme-3M; experiment: Cytotoxicity against human MALME-3M cells assessed as cell growth at 0.1 uM after 48 hrs by sulforhodamine B assay; conditions: read-out: Activity
[16] = test system: NCI-H23; experiment: Cytotoxicity against human NCI-H23 cells assessed as cell growth at 0.01 uM after 48 hrs by sulforhodamine B assay; conditions: NCI-H23, 48 h, read-out: Activity
[17] = test system: NCI-H23; experiment: Cytotoxicity against human NCI-H23 cells assessed as cell growth at 0.1 uM after 48 hrs by sulforhodamine B assay; conditions: NCI-H23, 48 h, read-out: Activity
[18] = test system: PC-3; experiment: Cytotoxicity against human PC3 cells assessed as cell growth at 10 '-5 M after 48 hrs by sulforhodamine B assay; conditions: PC-3, 48 h, read-out: Activity
[19] = test system: NCI-H522; experiment: Growth inhibition of human NCI-H522 cells after 48 hrs by sulforhodamine B assay; conditions: NCI-H522, 48 h; how it was run: as §2
[20] = test system: HCT-15; experiment: Cytotoxicity against human HCT15 cells assessed as cell growth at 0.1 uM after 48 hrs by sulforhodamine B assay; conditions: HCT-15, 48 h, read-out: Activity; how it was run: as §1
[21] = test system: NCI-H322M; experiment: Growth inhibition of human NCI-H322M cells after 48 hrs by sulforhodamine B assay; conditions: for CC50: read-out: LC50 (the source's name); how it was run: as §2
[22] = test system: CCRF-CEM; experiment: Growth inhibition of human CCRF-CEM cells after 48 hrs by sulforhodamine B assay
How it was run: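 Cells were in RPMI 1640 with 5% FBS and pre-incubated 24 h. Read-out was TCA fixation, SRB staining and absorbance at 515 nm. GI50 was the concentration where [(Ti−Tz)/(C−Tz)]×100 = 50, taken from log concentration vs % growth curves. It is given as ">" the top concentration when not reached.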

[23] = test system: NCI-H460; experiment: Cytotoxicity against human NCI-H460 cells assessed as cell growth at 0.01 uM after 48 hrs by sulforhodamine B assay; conditions: NCI-H460, 48 h, read-out: Activity
[24] = test system: SK-MEL-5; experiment: Growth inhibition of human SK-MEL-5 cells after 48 hrs by sulforhodamine B assay; conditions: SK-MEL-5, 48 h; how it was run: as §2
[25] = test system: M14; experiment: Cytotoxicity against human M14 cells assessed as cell growth at 0.01 uM after 48 hrs by sulforhodamine B assay; conditions: M14, 48 h, read-out: Activity
[26] = test system: UACC-257; experiment: Cytotoxicity against human UACC257 cells assessed as cell growth at 0.01 uM after 48 hrs by sulforhodamine B assay; conditions: UACC-257, 48 h, read-out: Activity
[27] = test system: MDA-MB-468; experiment: Cytotoxicity against human MDA-MB-468 cells assessed as cell growth at 100 uM after 48 hrs by sulforhodamine B assay; conditions: MDA-MB-468, 48 h, read-out: Activity
[28] = test system: SF-268; experiment: Cytotoxicity against human SF268 cells assessed as cell growth at 10 '-5 M after 48 hrs by sulforhodamine B assay; conditions: SF-268, 48 h, read-out: Activity

Row | Compound | growth at 0.1 µM [1] [%] | CC50 [2] [µM] | growth at 100 µM [3] [%] | growth at 0.01 µM [4] [%] | growth at 10 µM [5] [%] | growth at 0.01 µM [6] [%] | growth at 100 µM [7] [%] | growth at 0.1 µM [8] [%] | growth at 100 µM [9] [%] | growth at 100 µM [10] [%] | TGI [11] [µM] | growth at 1 µM [12] [%] | growth at 10 µM [13] [%] | growth at 1 µM [14] [%] | growth at 0.1 µM [15] [%] | growth at 0.01 µM [16] [%] | growth at 0.1 µM [17] [%] | growth at 10 µM [18] [%] | GI50 [19] [µM] | TGI [19] [µM] | further results
1 | Cc1ccc2nc(Nc3c(C)cccc3C)sc2c1 | 89 | > 100 | 66 | 95 | 49.2 | 98 | 65 | 106 | 32 | 39 | > 100 | -8 | 48 | 40 | 103 | 94 | 92 | 40.4 | 0.552 | > 100 | LC50 [11]: > 100 µM; CC50 ([19]; read-out: LC50 (the source's name)): > 100 µM; growth at 0.1 µM [20]: 98%; GI50 [21]: > 100 µM; TGI [21]: > 100 µM; CC50 [21]: > 100 µM; GI50 [22]: > 100 µM; LC50 [22]: > 100 µM; TGI [22]: > 100 µM; growth at 0.01 µM [23]: 102%; LC50 [24]: > 100 µM; TGI [24]: > 100 µM; growth at 0.01 µM [25]: 106%; growth at 0.01 µM [26]: 101%; growth at 100 µM [27]: 27%; growth at 10 µM [28]: 61%
2 | Clc1cccc(Cl)c1Nc1nc2cccc(Cl)c2s1 | 83 | 4.16 | -76 | 96 | 3.69 | 100 | -58 | 92 | 4 | -56 | 2.51 | 46 | -64 | 36 | 90 | 95 | 83 | 4.1 | 1.02 | 2.61 | GI50 [2]: 0.26 µM; TGI [2]: 1.62 µM; GI50 [11]: 1.09 µM; growth at 0.1 µM [20]: 99%; GI50 [21]: 1.46 µM; TGI [21]: 3.01 µM; CC50 [21]: 6.19 µM; GI50 [22]: 1.32 µM; LC50 [22]: > 100 µM; TGI [22]: 4.43 µM; growth at 0.01 µM [23]: 102%; GI50 [24]: 1 µM; LC50 [24]: 4.93 µM; TGI [24]: 2.22 µM; growth at 0.01 µM [25]: 103%; growth at 0.01 µM [26]: 102%; growth at 100 µM [27]: -59%; growth at 10 µM [28]: -33.9%

— ChEMBL document CHEMBL2040734, “Benzothiazoles: search for anticancer agents” (2012)
